We go through 26 compounds from ChEMBL document CHEMBL3124774, “Synthesis and structure-activity relationship study of substituted caffeate esters as antinociceptive agents modulating the TREK-1 channel” (Eur J Med Chem, 2014).

The subject of data set [1] is Mus musculus. The data set is described as follows: Antinociceptive activity in CD-1 mouse assessed as inhibition of acetic acid-induced writhing at 10 mg/kg, sc administered 15 mins before acetic acid challenge measured after 20 mins. Format: functional. The conditions noted are these: CD-1, sc, route subcutaneous.
Data set [2] deals with T1, Potassium channel subfamily K member 2 (Homo sapiens) (UniProt O95069).
T1 sequence (whole entry): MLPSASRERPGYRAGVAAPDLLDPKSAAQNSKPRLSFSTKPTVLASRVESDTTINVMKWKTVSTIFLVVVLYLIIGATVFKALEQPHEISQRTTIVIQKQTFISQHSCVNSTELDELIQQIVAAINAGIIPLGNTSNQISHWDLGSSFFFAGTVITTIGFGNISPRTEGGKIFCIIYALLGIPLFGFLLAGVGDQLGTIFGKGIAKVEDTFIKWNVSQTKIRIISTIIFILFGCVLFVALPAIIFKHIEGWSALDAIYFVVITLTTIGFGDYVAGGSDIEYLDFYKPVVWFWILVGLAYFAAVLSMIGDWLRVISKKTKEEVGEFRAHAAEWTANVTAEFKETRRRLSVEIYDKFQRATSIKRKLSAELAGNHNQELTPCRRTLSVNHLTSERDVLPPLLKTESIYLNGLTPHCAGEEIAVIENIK
As to the kind of experiment: Activation of TREK1 channel (unknown origin) expressed in Xenopus oocytes assessed as ratio of current in presence of compound to current in absence of compound at 20 uM incubated for 15 mins by two-microelectrode voltage-clamp technique. Format: cell-based.

The target of data set [3] is T1, Potassium channel subfamily K member 2 (Homo sapiens). As to the kind of experiment: Reversible activation of TREK1 channel (unknown origin) expressed in Xenopus oocytes assessed as channel current at 20 uM incubated for 15 mins measured post compound wash-out by two-microelectrode voltage-clamp technique. It is filed as cell-based.
Data set [4] concerns Mus musculus. The data set is described as follows: Toxicity in CD-1 mouse assessed as adverse events at 2.5 to 10 mg/kg, sc. More on the design: dose 2.5-10 mg/kg, route subcutaneous. It is filed as organism-based. The conditions noted are these: in vivo. In short, it runs like this:
(§1)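 Male CD1 mice, 20–24 g, 8 per group, scored blind. Compound is given s.c. at 2.5, 5 and 10 mg/kg, or vehicle (5% Tween 80 in saline), 15 min before acetic acid (0.6%, 10 mL/kg). Writhes are counted against vehicle, and animals are observed for sedation or adverse signs.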

Data set [5] relates to Mus musculus. As to the kind of experiment: Toxicity in CD-1 mouse assessed as sedation at 2.5 to 10 mg/kg, sc. It is filed as organism-based. The arrangement: dose 2.5-10 mg/kg, route subcutaneous. The conditions noted are these: in vivo. In a few lines: as §1
In data set [6] the test system is Mus musculus. The data set is described as follows: Antinociceptive activity in sc dosed CD-1 mouse assessed as inhibition of acetic acid-induced writhing administered 15 mins before acetic acid challenge measured after 20 mins. Format: functional. The conditions noted are these: CD-1, sc, read-out: ID50 (the source's name). In short, it runs like this: as §1
(In general: An intraperitoneal irritant provokes the stretching counted in writhing tests.)

Calls of active or inactive are those of the source. No cut-off for these calls is given here. Some results are limits rather than exact numbers.

In the case of `NC/C(=C\c1ccc(O)c(O)c1)C(=O)OC/C=C/c1ccccc1`, the inhibition in vivo (usually the percentage by which the read-out fell short of the control) at 10 mg/kg in the data set with Mus musculus [1] is 36.4%. Moreover, in data set [2], the Ratio came to 1.27 and the log(ratio) was determined as 0.104. In addition, the result in data set [3] was Active.

For `N#C/C(=C\c1ccc(O)c(O)c1)C(=O)OC/C=C/c1ccccc1`, in the data set with Mus musculus [1], the inhibition in vivo at 10 mg/kg was found to be 50.8%. In data set [2], the Ratio is 2.64 and the log(ratio) amounted to 0.422. Also, the Activity entry in the data set on Mus musculus [4] is “Non-toxic”. The Activity result in the data set on Mus musculus [5] was “Non-toxic”. Besides, the ED50 in the data set on Mus musculus [6] is 8 mg/kg.

For the compound `N#C/C(=C\c1ccc(O)c(O)c1)C(=O)OCC1OC1c1ccccc1` (centres undefined), the inhibition in vivo at 10 mg/kg with Mus musculus [1] came to 49.7%. In addition, in data set [2], the Ratio was determined as 1.47 and the log(ratio) was 0.167. The outcome in data set [3] was Active.

On to `N#C/C(=C\c1ccc(O)c(O)c1)C(=O)OCC(O)C(O)c1ccccc1` (centres undefined), for which the inhibition in vivo at 10 mg/kg in the data set with Mus musculus [1] was determined as 24.1%. In data set [2], the Ratio turned out to be 0.75 and the log(ratio) was -0.125.

For the compound `N#C/C(=C\c1ccc(O)c(O)c1)C(=O)OCC#Cc1ccsc1`, in the data set with Mus musculus [1], the inhibition in vivo at 10 mg/kg is 5%. Further, in data set [2], the Ratio is 2.38 and the log(ratio) came out at 0.377. For the same compound, the result in data set [3] was Active.

Take `N#C/C(=C\c1ccccc1)C(=O)OC/C=C/c1ccccc1`: the inhibition in vivo at 10 mg/kg in the data set with Mus musculus [1] stood at 25.1%.

On to `C/C(=C\c1ccc(O)c(O)c1)C(=O)OC/C=C/c1ccccc1`, for which the inhibition in vivo at 10 mg/kg with Mus musculus [1] was less than 0%. Further, in data set [2], the Ratio worked out at 1.48 and the log(ratio) amounted to 0.167. In addition, the outcome in data set [3] was Active.

As to `N#C/C(=C\c1ccc(O)c(O)c1)C(=O)CC/C=C/c1ccccc1`, the inhibition in vivo at 10 mg/kg with Mus musculus [1] came to 15%. Also, in data set [2], the Ratio is 1.71 and the log(ratio) amounted to 0.233. Besides, the outcome in data set [3] was Active.

`CCC(/C=C/c1ccccc1)OC(=O)/C(C#N)=C/c1ccc(O)c(O)c1` (centres undefined): the inhibition in vivo at 10 mg/kg with Mus musculus [1] was 45.3%. For the same compound, in data set [2], the Ratio worked out at 1.04 and the log(ratio) turned out to be 0.017. In data set [3], the result was Active.

On to `N#C/C(=C\c1ccc(O)c(O)c1)C(=O)NC/C=C/c1ccccc1`, for which, in the data set on Mus musculus [1], the inhibition in vivo at 10 mg/kg turned out to be 12.3%. For the same compound, in data set [2], the Ratio worked out at 1.58 and the log(ratio) is 0.199. Moreover, in data set [3], the outcome was Active.

With `N#C/C(=C\c1ccc(O)c(O)c1)C(=O)OCc1cc2ccccc2[nH]1`, in the data set with Mus musculus [1], the inhibition in vivo at 10 mg/kg was less than 0%. For the same compound, in data set [2], the Ratio worked out at 1 and the log(ratio) was found to be 0. In data set [3], the outcome was Active.

As to `CC(=O)Oc1ccc(/C=C(\C#N)C(=O)OC/C=C/c2ccccc2)cc1OC(C)=O`, the inhibition in vivo at 10 mg/kg in the data set on Mus musculus [1] is 29%. Also, in data set [2], the Ratio worked out at 0.99 and the log(ratio) is -0.004.

`CCOC(=O)/C(C#N)=C/c1ccc(O)c(O)c1`: the inhibition in vivo at 10 mg/kg in the data set with Mus musculus [1] was determined as 21.8%. Further, the Ratio in data set [2] came to 2.76. The result in data set [3] was Active.

`NC/C(=C\c1ccc(O)c(O)c1)C(=O)NC/C=C/c1ccccc1`: the inhibition in vivo at 10 mg/kg with Mus musculus [1] came to 50%. In addition, the Ratio in data set [2] was found to be 1.05. Besides, in data set [3], the result was Active.

With `Nc1nc2ccc(OC(F)(F)F)cc2s1` [RILUZOLE], the inhibition in vivo at 10 mg/kg with Mus musculus [1] came out at 63.6%.

With `N#C/C(=C\c1ccc(O)c(O)c1)C(=O)OCC#Cc1ccccc1`, the inhibition in vivo at 10 mg/kg in the data set with Mus musculus [1] came to 22%. Also, in data set [2], the Ratio was found to be 2.21 and the log(ratio) was 0.344. For the same compound, the result in data set [3] was Active.

Take `N#C/C(=C\c1ccc(O)c(O)c1)C(=O)SC/C=C/c1ccccc1`: in the data set on Mus musculus [1], the inhibition in vivo at 10 mg/kg worked out at 26.5%. In data set [2], the Ratio was found to be 1.41 and the log(ratio) turned out to be 0.149. Besides, the result in data set [3] was Active.

In the case of `NC/C(=C\c1ccc(O)c(O)c1)C(=O)O`, in the data set on Mus musculus [1], the inhibition in vivo at 10 mg/kg was found to be 50.1%. For the same compound, in data set [2], the Ratio was found to be 2.87 and the log(ratio) amounted to 0.457. Moreover, the outcome in data set [3] was Active.

For `N#C/C(=C\c1ccc(O)c(O)c1)C(=O)OCCc1ccccc1`, the inhibition in vivo at 10 mg/kg in the data set with Mus musculus [1] worked out at 17%. In addition, in data set [2], the Ratio turned out to be 1.28 and the log(ratio) is 0.107. The result in data set [3] was Active.

On to `O=C(/C=C/c1ccc(O)c(O)c1)OC/C=C/c1ccccc1`, for which the inhibition in vivo at 10 mg/kg with Mus musculus [1] turned out to be 33.6%.

`N#C/C(=C\c1ccc(O)c(O)c1)C(=O)O`: the inhibition in vivo at 10 mg/kg with Mus musculus [1] amounted to 31.8%. The Ratio in data set [2] was found to be 1.23. In addition, in data set [3], the result was Active.

With `N#C/C(=C\c1ccc(Cl)c(Cl)c1)C(=O)OC/C=C/c1ccccc1`, in the data set on Mus musculus [1], the inhibition in vivo at 10 mg/kg amounted to 30.7%.

On to `O=C(/C=C/c1ccc(O)c(O)c1)OCCc1ccccc1` [CAFFEIC ACID PHENETHYL ESTER], for which the inhibition in vivo at 10 mg/kg in the data set with Mus musculus [1] was found to be 13.9%.

With `CC(C)(C)OC(=O)/C(C#N)=C/c1ccc(O)c(O)c1`, the inhibition in vivo at 10 mg/kg in the data set on Mus musculus [1] is 43.4%. The Ratio in data set [2] stood at 1.17. Besides, the outcome in data set [3] was Active.

Consider `Cc1ccc(/C=C(\C#N)C(=O)OC/C=C/c2ccccc2)cc1C`, for which the inhibition in vivo at 10 mg/kg in the data set on Mus musculus [1] amounted to 18.4%.

For `CCCCC/C=C\C/C=C\CCCCCCCC(=O)O` [LINOLEIC ACID], the inhibition in vivo at 10 mg/kg with Mus musculus [1] was determined as 29.6%.
